Values after ≈ are worked out from the molar mass of the structure shown.
Columns and labels:
[1] = system: Mycobacterium tuberculosis; assay: Antimycobacterial activity against Mycobacterium tuberculosis H37Rv after 3 to 4 weeks by microplate alamar blue assay; type: functional
[2] = Selectivity index, ratio of IC50 for human HFF cells to MIC for Mycobacterium tuberculosis H37Rv; type: functional
Summary of the method: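 SI computed as IC50 on HFF cells (24 h MTT) divided by MIC against M. tuberculosis H37Rv (3–4 week microdilution, […]).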

[3] = system: HFF; assay: Cytotoxicity against human HFF cells after 24 hrs by MTT assay; type: cell-based
Summary of the method: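 Human foreskin fibroblasts in DMEM with 10% FCS exposed to test material for 24 h at 37 °C in CO2 incubator. MTT then added, 3 h further at 37 °C. Formazan read at 565 nm; percent cytotoxicity relative to untreated cells, reported as IC50.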

## O=C(/C=C/c1ccc(-c2ccc(Cl)cc2)o1)N1CCN(c2ccc(N3C[C@H](CNC4=NS(=O)(=O)c5ccccc5N4c4ccccc4)OC3=O)cc2F)CC1
[1]
  MIC: > 6.25 µg/mL

## CCN1C(NC[C@H]2CN(c3ccc(N4CCOCC4)c(F)c3)C(=O)O2)=NS(=O)(=O)c2ccccc21
[1]
  MIC: > 6.25 µg/mL

## O=C1O[C@@H](CNS(=O)(=O)c2ccc(Cl)cc2)CN1c1ccc(N2CCOCC2)c(F)c1
[1]
  MIC: > 6.25 µg/mL

## O=C1O[C@@H](CNS(=O)(=O)c2ccccc2)CN1c1ccc(N2CCOCC2)c(F)c1
[1]
  MIC: > 6.25 µg/mL

## CCN1C(NC[C@H]2CN(c3ccc(N4CCN(C(=O)/C=C/c5ccc(-c6ccc(Cl)cc6)o5)CC4)c(F)c3)C(=O)O2)=NS(=O)(=O)c2ccccc21
[1]
  MIC: > 6.25 µg/mL

## O=C1O[C@@H](CNS(=O)(=O)c2ccc(F)cc2)CN1c1ccc(N2CCOCC2)c(F)c1
[2]
  Selectivity Index: >100
[3]
  IC50: > 100 µM
[1]
  MIC: 1 µg/mL (≈ 2.21 µM)

## CCN1C(NC[C@H]2CN(c3ccc(N4CCSCC4)c(F)c3)C(=O)O2)=NS(=O)(=O)c2ccccc21
[1]
  MIC: > 6.25 µg/mL

## CO[C@H]1/C=C/O[C@@]2(C)Oc3c(C)c(O)c4c(O)c(c(/C=N/N5CCN(C)CC5)c(O)c4c3C2=O)NC(=O)/C(C)=C\C=C\[C@H](C)[C@H](O)[C@@H](C)[C@@H](O)[C@@H](C)[C@H](OC(C)=O)[C@@H]1C [RIFAMPIN]
[1]
  MIC: 0.12 µg/mL (≈ 0.146 µM)

## CC(=O)NC[C@H]1CN(c2ccc(N3CCN(C4=NS(=O)(=O)c5ccccc5N4C)CC3)c(F)c2)C(=O)O1
[2]
  Selectivity Index: >100
[3]
  IC50: > 100 µM
[1]
  MIC: 1 µg/mL (≈ 1.88 µM)

## O=C1O[C@@H](CNC2=NS(=O)(=O)c3ccccc3N2c2ccccc2)CN1c1ccc(N2CCSCC2)c(F)c1
[1]
  MIC: > 6.25 µg/mL

## CCN1C(N2CCN(c3ccc(N4C[C@H](CNC(C)=O)OC4=O)cc3F)CC2)=NS(=O)(=O)c2ccccc21
[2]
  Selectivity Index: >50
[3]
  IC50: > 50 µM
[1]
  MIC: 1 µg/mL (≈ 1.84 µM)

## CN1C(NC[C@H]2CN(c3ccc(N4CCOCC4)c(F)c3)C(=O)O2)=NS(=O)(=O)c2ccccc21
[1]
  MIC: > 6.25 µg/mL

## CN1C(NC[C@H]2CN(c3ccc(N4CCSCC4)c(F)c3)C(=O)O2)=NS(=O)(=O)c2ccccc21
[1]
  MIC: > 6.25 µg/mL

## CN1C(NC[C@H]2CN(c3ccc(N4CCN(C(=O)/C=C/c5ccc(-c6ccc(Cl)cc6)o5)CC4)c(F)c3)C(=O)O2)=NS(=O)(=O)c2ccccc21
[1]
  MIC: > 6.25 µg/mL

## CC(=O)NC[C@H]1CN(c2ccc(N3CCOCC3)c(F)c2)C(=O)O1 [LINEZOLID]
[1]
  MIC: 2 µg/mL (≈ 5.93 µM)

## CC(=O)NC[C@H]1CN(c2ccc(N3CCN(C4=NS(=O)(=O)c5ccccc5N4c4ccccc4)CC3)c(F)c2)C(=O)O1
[2]
  Selectivity Index: >8
[3]
  IC50: > 50 µM
[1]
  MIC: 6.25 µg/mL (≈ 10.5 µM)

## O=C1O[C@@H](CNC2=NS(=O)(=O)c3ccccc3N2c2ccccc2)CN1c1ccc(N2CCOCC2)c(F)c1
[1]
  MIC: > 6.25 µg/mL

## Cc1ccc(S(=O)(=O)NC[C@H]2CN(c3ccc(N4CCOCC4)c(F)c3)C(=O)O2)cc1
[1]
  MIC: > 6.25 µg/mL
